The values below come from ChEMBL document CHEMBL1125084, “Synthesis and evaluation of a series of aryl[e]fused pyrazolo[4,3-c]pyridines with potential anxiolytic activity” (J Med Chem, 1990).

Each structure is given as a SMILES string. Activity calls are given as the source filed them.

The species entered for assay [1] is Rattus norvegicus. As to the kind of experiment: Evaluated for shock induced suppression of drinking by rat vogel test and number of shocks taken were reported. The assay is classed as functional. The procedure, abridged:
(§1)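 Rats deprived of water, allowed 4 h drinking, then withdrawn overnight. On test day, free drinking for 30 s, then a mild footshock (0.225 mA, 0.5 s) for every 5 s of accumulated drinking in a 3 min session. Count of shocks taken recorded. Drug given ip to groups of 6-12 rats 30 min before testing; vehicle 1% methyl cellulose in 0.5% saline.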

In assay [2] the test system is Mus musculus. Put plainly: Percent of mice not grasping wire at a dose of 30 mg/Kg administered intraperitoneally in horizontal wire test; Inactive. Format: functional, organism-based.
The target of assay [3] is GABA-A receptor; anion channel. Put plainly: Displacement of [3H]flunitrazepam from GABA-A Benzodiazepine receptor of rat brain membranes. The assay is classed as cell membranes, Membrane. The procedure, abridged:
(§2)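 Well-washed, frozen rat whole brain membranes incubated with 0.5 nM [3H]flunitrazepam; nonspecific binding defined with 10 µM clonazepam. IC50 from log concentration vs percent inhibition curves, Ki via Cheng-Prusoff; triplicate determinations.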
Background: In a radioligand displacement assay an active substance lowers the binding of a labelled ligand.

In assay [4] the test system is Mus musculus. As to the kind of experiment: Percentage change in seizure threshold by anti-pentylenetetrazole test in mouse at a dose of 30 mg/Kg administered perorally; Inactive. The assay is classed as functional, organism-based.
Assay [5] concerns Mus musculus. As to the kind of experiment: Percentage change in seizure threshold by pentylenetetrazole infusion method in mouse at a dose of 30 mg/Kg administered perorally. Format: functional.
Assay [6] concerns Mus musculus. Put plainly: Percentage change in seizure threshold by pentylenetetrazole infusion method in mouse at a dose of 30 mg/Kg administered perorally; Inactive. Format: functional, organism-based.
Assay [7] has as its system GABA-A receptor; anion channel. As to the kind of experiment: Displacement of [3H]flunitrazepam from GABA-A Benzodiazepine receptor of rat brain membranes (Insoluble). Format: cell membranes, Membrane. The procedure, abridged:
as §2

Assay [8] has as its system Mus musculus. Put plainly: Percentage change in seizure threshold by pentylenetetrazole infusion method in mouse at a dose of 100 mg/Kg administered perorally. Format: functional.
Assay [9] concerns Mus musculus. As to the kind of experiment: Percent of mice not grasping wire at a dose of 300 mg/Kg administered intraperitoneally in horizontal wire test. Format: functional.
In assay [10] the test system is Mus musculus. Put plainly: Effective dose required for the percentage change in seizure threshold by anti-pentylenetetrazole test in mouse when administered perorally. The assay is classed as functional. To be noted: po. The procedure, abridged:
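Male CD-1 mice (18-24 g), groups of 10, dosed orally 60 min before testing. Lightly restrained mice received PTZ (8 mg/mL) by tail-vein infusion at 0.5 mL/min. Time to tonic hindlimb extension was converted to a PTZ threshold dose (mg/kg). Effect was expressed as % change in seizure threshold versus controls, with a two-tailed Student's t test.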

The subject of assay [11] is Rattus norvegicus. As to the kind of experiment: Compound was administered at a dose of 10 mg/Kg intraperitoneally and was evaluated for shock induced suppression of drinking by rat vogel test and number of shocks taken were reported. Format: functional. The procedure, abridged: as §1
For assay [12], the system named is Mus musculus. Put plainly: Percentage change in seizure threshold by anti-pentylenetetrazole test in mouse at a dose of 100 mg/Kg administered perorally; Inactive. Format: functional, organism-based.
The subject of assay [13] is Rattus norvegicus. As to the kind of experiment: Compound was administered at a dose of 20 mg/Kg intraperitoneally and was evaluated for shock induced suppression of drinking by rat vogel test and number of shocks taken were reported; Inactive. Format: functional, organism-based. In a few lines: as §1
For assay [14], the system named is Mus musculus. Put plainly: Compound was evaluated for horizontal wire test and percent of mice not grasping wire, it was administered intraperitoneally. To be noted: ip.
The subject of assay [15] is Rattus norvegicus. Put plainly: Compound was administered at a dose of 2.5 mg/Kg intraperitoneally and was evaluated for shock induced suppression of drinking by rat vogel test and number of shocks taken were reported. The assay is classed as functional. The procedure, abridged: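 Rats had water for a 4-h period, then water was withdrawn overnight. On test day, after 30 s of free drinking, a 0.225 mA footshock lasting 0.5 s was given for every 5 s of accumulated drinking in a 3-min session. Drug was given ip to groups of 6-12 rats 30 min before testing. Vehicle controls received 1% methyl cellulose in 0.5% saline. Read-out was the number of shocks taken.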

In assay [16] the test system is Mus musculus. As to the kind of experiment: Compound was evaluated for horizontal wire test and percent of mice not grasping wire, it was administered perorally. The note with it: po.
Assay [17] concerns GABA-A receptor; anion channel. As to the kind of experiment: Displacement of [3H]flunitrazepam from GABA-A Benzodiazepine receptor of rat brain membranes (insoluble). Format: cell membranes, Membrane. The procedure, abridged:
as §2

Assay [18] deals with Mus musculus. Put plainly: Percent of mice not grasping wire at a dose of 30 mg/Kg administered intraperitoneally in horizontal wire test. The assay is classed as functional.
The subject of assay [19] is Mus musculus. As to the kind of experiment: Percentage change in seizure threshold by anti-pentylenetetrazole test in mouse at a dose of 30 mg/Kg administered perorally. The assay is classed as functional.

As to `Cn1ncc2ccc3ncc4c(=O)n(-c5ccc(Cl)cc5)[nH]c4c3c21`, the No. of shocks in assay [1] is listed as 13. Besides, the result in assay [2] was inactive. In addition, the Ki – broadly, a measure of affinity in units of concentration, obtained from inhibition or displacement – in [3] was 0.012 µM. For the same compound, the Change entry in assay [4] was “inactive”.

Compound `O=c1c2c(-c3ccccc3)nc3ccsc3c2[nH]n1-c1ccc(Cl)cc1` registered a No. of shocks in [1] of 6.7. Besides, the Ki in assay [3] was more than 1000 µM. In [5], the Change worked out at 18%.

As to `COc1c2cnc3ccsc3c2nn1-c1ccc(Cl)cc1`, the Change entry in [6] is “inactive”. This compound also displayed a No. of shocks in assay [1] of 13.4. In addition, the Ki entry in assay [7] is recorded as “Insoluble”.

For `Cc1[nH]sc2ncc3c(=O)n(-c4ccc(Cl)cc4)nc3c12`, the Change in assay [8] was 48%. Further, the No. of shocks in assay [1] was determined as 11.9. In addition, the outcome in assay [2] was inactive. The Ki in [3] came to 0.099 µM.

In assay [9], `O=C1C2C=Nc3ccccc3C2=NN1c1ccc(Cl)cc1` (centres undefined) [CGS-9896] displayed an Activity of 30%. Moreover, the 50% effect level in assay [10] (ED50) was put at a dose of 3.5 mg/kg. The same compound yielded a No. of shocks in [11] of 12.7. The compound further displayed a Ki in [3] of 0.00035 µM.

Regarding `O=c1c2cnc3c4ccccc4sc3c2[nH]n1-c1ccc(Cl)cc1`, the Change entry in assay [6] was “inactive”. Besides, the No. of shocks in assay [1] came out at 14.1. In assay [2], the outcome was inactive. This compound also showed a Ki in [3] of 0.81 µM.

As to `Cn1cc2c(=O)n(-c3ccc(Cl)cc3)nc-2c2sccc21`, the Change entry in assay [6] is “inactive”. The compound further displayed a No. of shocks in assay [1] of 16.8. Moreover, the Ki result in assay [7] is given as “Insoluble”. Moreover, the result in assay [2] was inactive.

On to `Cc1ccc2c(ncc3c(=O)n(-c4ccc(Cl)cc4)[nH]c32)n1`, for which, in assay [12], the Change entry was “inactive”. In addition, in assay [13], the No. of shocks entry was “inactive”. Moreover, the affinity in [3] corresponds to a Ki of 11 µM.

Compound `Cc1nc2ccsc2c2[nH]n(-c3ccc(Cl)cc3)c(=O)c12` yielded a Change in assay [8] of 57%. Further, the No. of shocks in assay [1] stood at 6.1. In assay [3], the affinity, expressed as Ki, was 1 µM.

As to `CN1C(=O)CN=C(c2ccccc2)c2cc(Cl)ccc21` [DIAZEPAM], the ED50 (as a rule, the dose that gives a 50% effect, or the effect in half of the subjects) in [10] worked out at 1.5 mg/kg; in assay [14] it was 3.1 mg/kg; in assay [16] it was 3.8 mg/kg. Also, the No. of shocks in assay [15] was determined as 21.2.

Turning to `Clc1ccc(-n2nc3c(cnc4ccsc43)c2Cl)cc1`, the Change entry in assay [6] is “inactive”. This compound also returned a No. of shocks in assay [1] of 13.7. Moreover, the Ki result in assay [17] is “Insoluble”.

The compound `Cn1c2ccccc2c2ncc3c(=O)n(-c4ccc(Cl)cc4)[nH]c3c21` gave an Activity in assay [18] of 25%. Also, in [1], the No. of shocks is given as 10. Moreover, the inhibition constant (Ki) entry in assay [17] was “Insoluble”.

The compound `Cn1cc2c(ccc3ncc4c(=O)n(-c5ccc(Cl)cc5)[nH]c4c32)n1` displayed a No. of shocks in assay [1] of 5.7. In assay [2], the result was inactive. In assay [3], this compound displayed a Ki of 0.00046 µM. In addition, in assay [4], the Change entry was “inactive”.

Compound `O=c1c2cnc3ccsc3c2[nH]n1-c1ccc(Cl)cc1` registered a No. of shocks in assay [1] of 14. Also, the Change entry in assay [12] is “inactive”. The outcome in [2] was inactive. This compound also came in with a Ki in assay [3] of 0.00046 µM.

`Cn1cc2ccc3ncc4c(=O)n(-c5ccc(Cl)cc5)[nH]c4c3c2n1`: the No. of shocks in [1] was 7. For the same compound, the result in [2] was inactive. For the same compound, the Ki in assay [3] worked out at 0.00029 µM.

As to `CCc1cc2c(ncc3c(=O)n(-c4ccc(Cl)cc4)[nH]c32)s1`, in assay [6], the Change entry is “inactive”. This compound also gave a No. of shocks in assay [1] of 14.4. The result in assay [2] was inactive. In [3], this compound yielded a Ki of 0.0018 µM.

As for `Cn1ncc2cc3c(cc21)ncc1c(=O)n(-c2ccc(Cl)cc2)[nH]c13`, in assay [1], the No. of shocks was found to be 9. Affinity in assay [3] was put at a Ki of 0.014 µM. Further, the Change result in [4] is “inactive”.

Turning to `Cn1cnc2c3c(ccc21)ncc1c(=O)n(-c2ccc(Cl)cc2)[nH]c13`, the No. of shocks in assay [1] is recorded as 12. For the same compound, in [2], the result was inactive. In addition, the affinity in assay [3] corresponds to a Ki of 0.0018 µM.

`Cn1ncc2c3c(ccc21)ncc1c(=O)n(-c2ccc(Cl)cc2)[nH]c13`: the Change in assay [19] was determined as 37%. For the same compound, the No. of shocks in assay [1] is listed as 13. In addition, in assay [2], the outcome was inactive. The compound further returned a Ki in assay [3] of 0.0024 µM.

For the compound `Cn1c2c(cnc3ccsc32)c(=O)n1-c1ccc(Cl)cc1`, the Change entry in assay [6] is “inactive”. For the same compound, the No. of shocks in assay [1] was 8.6. Besides, the affinity in assay [3], expressed as Ki, was 2.6 µM.

In the case of `Oc1c2cnc3cscc3c2nn1-c1ccc(Cl)cc1`, the Change in [19] is recorded as 47%. In addition, in [1], the No. of shocks is recorded as 17. Besides, in assay [2], the result was inactive. The Ki in [3] came to 0.00032 µM.
